According to ChEMBL document CHEMBL1146075, “Synthesis and anti-BVDV activity of acridones as new potential antiviral agents” (J Med Chem, 2006):
≈ marks a conversion by molar mass, not a printed value. Calls of active or inactive are those of the source. No cut-off for these calls is given here.

What was measured:
Punta Toro virus = assay: Antiviral activity against Punta Toro virus in vero cells; format: functional, organism-based
[1] = test system: Human immunodeficiency virus 2; assay: Antiviral activity against HIV2 ROD in MT4 cells; format: functional, organism-based
[2] = test system: Mammalian orthoreovirus 1; assay: Antiviral activity against Reovirus1 in vero cells; format: functional, organism-based
[3] = test system: Human immunodeficiency virus 1; assay: Antiviral activity against HIV1 3B in MT4 cells; format: functional, organism-based
Human alphaherpesvirus 1 = assay: Antiviral activity against HSV1 KOS in E6SM cells; format: functional, organism-based
Vaccinia virus = assay: Antiviral activity against vaccinia virus in E6SM cells; format: functional, organism-based; conditions: Orthopoxvirus vaccinia
Sindbis virus = assay: Antiviral activity against sindbis virus in vero cells; format: functional, organism-based
Human betaherpesvirus 5 [4] = assay: Antiviral activity against HCMV AD169 in human embryonic lung cells; format: functional, organism-based
[5] = test system: Bovine viral diarrhea virus 1; assay: Antiviral activity against BVDV NADL in MDBK cells; format: functional, organism-based; conditions: Bovine viral diarrhea virus isolates and strains
Outline: (§1)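 MDBK cells seeded 20 × 10^3/well in MEM with 5% heat-inactivated FCS, confluent after 24 h; serial 3-fold compound dilutions added, then virus at MOI 0.5 (line 2: NADL F224S mutant). 5 days at 37 °C, then ethanol fixation and Giemsa staining. CPE scored microscopically 0–10 per well. EC50 by logarithmic interpolation; mean ± SD of at least three experiments.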

MDBK441 [6] = assay: Selectivity index (CC50/EC50) for inhibition of BVDV NADL in MDBK cells; format: functional
Outline: (§2)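 SI = CC50/EC50. EC50 comes from a 5-day Giemsa-stained CPE assay in MDBK cells at MOI 0.5; CC50 from a 3-day MTS/PMS proliferation assay. Means of at least three experiments. Line 10 uses the NADL F224S mutant.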

Human betaherpesvirus 5 [7] = assay: Antiviral activity against HCMV Davis in human embryonic lung cells; format: functional, organism-based
Coxsackievirus B4 = assay: Antiviral activity against coxsackie virus B4 in vero cells; format: functional, organism-based
Human alphaherpesvirus 2 = assay: Antiviral activity against HSV2 G in E6SM cells; format: functional, organism-based
MDBK441 [8] = assay: Cytotoxicity against MDBK cells; format: functional; conditions: Bos taurus
Outline: (§3)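 Cells seeded the day before, then given serial compound dilutions and left to proliferate 3 days at 37 °C. MDBK: 10^4/well in MEM-FCS. Huh 5-2: 5 × 10^3/well in complete DMEM. Cell number read by MTS/PMS. CC50 is the concentration inhibiting cell growth by 50%.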

Human respirovirus 3 = assay: Antiviral activity against parainfluenza3 virus in vero cells; format: functional, organism-based
[9] = test system: Vesicular stomatitis virus; assay: Antiviral activity against vesicular stomatitis virus in E6SM cells; format: functional, organism-based
[10] = test system: Respiratory syncytial virus; assay: Antiviral activity against respiratory syncytial virus […] in HeLa cells; format: functional, organism-based
MDBK441 [11] = assay: Selectivity index (CC50/EC50) for inhibition of VP32947-resistant BVDV in MDBK cells; format: functional; outline: as §2
[12] = test system: Bovine viral diarrhea virus 1; assay: Antiviral activity against VP32947-resistant BVDV in MDBK cells; format: functional, organism-based; conditions: Bovine viral diarrhea virus isolates and strains; outline: as §1
Huh-5-2 = assay: Cytotoxicity against human hepatoma Huh5-2 cells; format: functional; outline: as §3
MDBK441 [13] = assay: Inhibition of BVDV NADL RNA production in MDBK cells; format: functional, cell-based; conditions: Bos taurus
Outline: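 Viral RNA came from supernatant, total cellular RNA by kit. One-step TaqMan RT-qPCR: UNG 50 °C 2 min; RT 60 °C 30 min; 95 °C 5 min; 40 cycles of 94 °C 20 s and 62 °C 1 min. Three replicate reactions per sample.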

MDBK441 [14] = assay: Inhibition of BVDV NADL production in MDBK cells; format: functional, cell-based; conditions: Bos taurus
Outline: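 Supernatants were titrated on MDBK cells seeded at 5 × 10^3/well (10–15% confluent). Cells were infected 24 h later with 10-fold serial dilutions and, after 4 days, ethanol-fixed and Giemsa-stained. CPE was read microscopically; titre by Reed–Muench, as CCID50/mL.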

Compound | Activity (Punta Toro virus) | Activity [1] | Activity [2] | Activity [3] | Activity (Human alphaherpesvirus 1) | Activity (Vaccinia virus) | Activity (Sindbis virus) | Activity (Human betaherpesvirus 5 [4]) | EC50 [5] | Selectivity index (MDBK441 [6]) | Activity (Human betaherpesvirus 5 [7]) | Activity (Coxsackievirus B4) | Activity (Human alphaherpesvirus 2) | CC50 (MDBK441 [8]) | Activity (Human respirovirus 3) | Activity [9] | Activity [10] | other results
COc1cc(O)c2c(=O)c3cc([N+](=O)[O-])c(Cl)cc3n(C)c2c1 | inactive | inactive | inactive | inactive | inactive | inactive | inactive | inactive | > 83 µg/mL | 1 | inactive | inactive | inactive | 83 µg/mL (≈ 248 µM) | inactive | inactive | inactive | –
COc1cc(OC)c2c(=O)c3cc([N+](=O)[O-])c(Cl)cc3n(C)c2c1 | inactive | inactive | inactive | inactive | inactive | inactive | inactive | inactive | > 100 µg/mL | 1 | inactive | inactive | inactive | > 100 µg/mL | inactive | inactive | inactive | –
CCCN(CCC)CCSc1n[nH]c2c3ccccc3nc-2n1 | – | – | – | – | – | – | – | – | 0.009 µg/mL (≈ 0.0273 µM) | >111 | – | – | – | > 1 µg/mL | – | – | – | Selectivity index (MDBK441 [11]): 1; EC50 [12]: > 1 µg/mL
Cn1c2cc(N3CCN(c4ccccn4)CC3)c(N)cc2c(=O)c2c(O)cc(O)cc21 | inactive | inactive | inactive | inactive | inactive | inactive | inactive | inactive | – | >200 | inactive | inactive | inactive | > 100 µg/mL | inactive | inactive | inactive | CC50 (Huh-5-2): 21 µg/mL (≈ 50.3 µM); EC50 (MDBK441 [13]): 2.3 µg/mL (≈ 5.51 µM); Selectivity index (MDBK441 [11]): >45; EC50 (MDBK441 [14]): 2.01 µg/mL (≈ 4.81 µM); EC50 [12]: 2.24 µg/mL (≈ 5.37 µM)
COc1cc(OC)c2c(=O)c3cc(N)c(Cl)cc3n(C)c2c1 | inactive | inactive | inactive | inactive | inactive | inactive | inactive | inactive | > 100 µg/mL | 1 | inactive | inactive | inactive | > 100 µg/mL | inactive | inactive | inactive | –
COc1cc(OC)c2c(=O)c3cc([N+](=O)[O-])c(N4CCN(c5ccccn5)CC4)cc3n(C)c2c1 | inactive | inactive | inactive | inactive | inactive | inactive | inactive | inactive | 18 µg/mL (≈ 37.9 µM) | >6 | inactive | inactive | inactive | > 100 µg/mL | inactive | inactive | inactive | –
Cn1c2cc(Cl)c(N)cc2c(=O)c2c(O)cc(O)cc21 | inactive | inactive | inactive | inactive | inactive | inactive | inactive | inactive | – | 13 | inactive | inactive | inactive | 5 µg/mL (≈ 17.2 µM) | inactive | inactive | inactive | –
COc1cc(O)c2c(=O)c3cc(N)c(N4CCN(c5ccccn5)CC4)cc3n(C)c2c1 | inactive | inactive | inactive | inactive | inactive | inactive | inactive | inactive | – | >25 | inactive | inactive | inactive | > 100 µg/mL | inactive | inactive | inactive | –
COc1cc(O)c2c(=O)c3cc(N)c(Cl)cc3n(C)c2c1 | inactive | inactive | inactive | inactive | inactive | inactive | inactive | inactive | – | >47 | inactive | inactive | inactive | > 33 µg/mL | inactive | inactive | inactive | –
COc1cc(O)c2c(=O)c3cc([N+](=O)[O-])c(N4CCN(c5ccccn5)CC4)cc3n(C)c2c1 | inactive | inactive | inactive | inactive | inactive | inactive | inactive | inactive | > 100 µg/mL | 1 | inactive | inactive | inactive | > 100 µg/mL | inactive | inactive | inactive | –
COc1cc(OC)c2c(=O)c3cc(N)c(N4CCN(c5ccccn5)CC4)cc3n(C)c2c1 | inactive | inactive | inactive | inactive | inactive | inactive | inactive | inactive | > 100 µg/mL | 1 | inactive | inactive | inactive | > 100 µg/mL | inactive | inactive | inactive | –
C[C@@]1(O)[C@H](O)[C@@H](CO)O[C@H]1n1cnc2c(N)ncnc21 | – | – | – | – | – | – | – | – | 0.22 µg/mL (≈ 0.782 µM) | >63 | – | – | – | > 14 µg/mL | – | – | – | Selectivity index (MDBK441 [11]): >38; EC50 [12]: 0.37 µg/mL (≈ 1.32 µM)
